This note sets out measurements from the array DNA melting data of Ke et al. (doi:10.1101/2024.01.08.574731).

Data set [1] is described as follows: folding enthalpy; higher = less favourable; fluorescence melt of hairpins on a sequencing array, two-state fit. Particulars: sodium 0.088 M. A digest of the protocol:
(§1)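 Folding enthalpy and melting temperature were estimated with bootstrapped two-state fits and combined across four replicates by inverse-variance weighting, with fitted temperatures raised by 9.35 °C to match UV melts. The data were Cy3 fluorescence of library hairpins, with annealed Cy3 and quencher oligos, on a sequenced MiSeq flow cell in 50 mM Na-HEPES pH 8.0, 25 mM NaCl, imaged in 2.5 °C steps up to 60 °C and normalised to pre-quench Cy3 and control constructs.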

Data set [2] can be described thus: melting temperature; fluorescence melt of hairpins on a sequencing array, two-state fit, raised by 9.35 °C to match UV melts. As to conditions: sodium 0.088 M. The procedure, abridged:
as §1

GGACCCCCGAAAGGGTCC (((..(((....)))))): in data set [1], the folding enthalpy is -34.8 kcal/mol. Further, the Tm in data set [2] is 62.1 °C.
The like results for GGACCCCGAAAGGGTTCC (((.(((....))).))) were, in that order, -23.2 kcal/mol and 52.5 °C.
The like results for GGACCCGAAAGGGAATCC ((((((....)))..))) were, in that order, -16.7 kcal/mol and 34.6 °C.
Taken in the same sequence, the figures for GGACCCGAAAGGGACTCC ((((((....)))..))) were -13 kcal/mol and 54 °C.
As to GGACCCGAAAGGGCATCC ((((((....)))..))), the folding enthalpy in data set [1] is -11.7 kcal/mol. Also, the Tm in data set [2] amounted to 34.2 °C.
The like results for GGACCCGAAAGGGGCTCC ((((((....)))..))) were, in that order, -9.41 kcal/mol and 56.5 °C.
Consider GGACCCGGAAACGGACCC ((..(((....)))..)), for which the folding enthalpy in data set [1] was -13.8 kcal/mol. The Tm in data set [2] is 32.7 °C.
For the sequence GGACCGCCGAAAGGCTCC (((..(((....)))))), in data set [1], the folding enthalpy was -10 kcal/mol. For the same sequence, the Tm in data set [2] came out at 32.2 °C.
Taken in the same sequence, the figures for GGACCTGAAAAGGTCC ((((((....)))))) were -34.4 kcal/mol and 68.2 °C.
Taken in the same sequence, the figures for GGACGACGAAAGTCCTCC (((.(((....))).))) were -19.4 kcal/mol and 45.4 °C.
As for GGACGAGGAAACTCATCC (((.(((....))).))), the folding enthalpy in data set [1] is -27.4 kcal/mol. In addition, in data set [2], the Tm worked out at 36.7 °C.
Taken in the same sequence, the figures for GGACGAGGAAACTCGCCC ((.((((....)))).)) were -23.3 kcal/mol and 51.7 °C.
In the case of GGACGCACGAAAGTGTCC (((..(((....)))))), the folding enthalpy in data set [1] was -21.4 kcal/mol. In data set [2], the Tm is 47 °C.
The like results for GGACGCCGAAAGGCTCC (((.(((....)))))) were, in that order, -19.7 kcal/mol and 54.3 °C.
Taken in the same sequence, the figures for GGACGCCGAAAGGCTTCC (((.(((....))).))) were -23.4 kcal/mol and 53.8 °C.
The like results for GGACGCGAAAGCGGATCC ((((((....)))..))) were, in that order, -12.3 kcal/mol and 47.5 °C.
On to GGACGCGAAAGCGGCTCC ((((((....)))..))), for which the folding enthalpy in data set [1] was -8.87 kcal/mol. For the same sequence, the Tm in data set [2] stood at 58 °C.
The like results for GGACGGAAACGTCC (((((....))))) were, in that order, -31.9 kcal/mol and 66.4 °C.
In the case of GGACGGACGAAAGTCTCC (((..(((....)))))), the folding enthalpy in data set [1] was -13.2 kcal/mol. For the same sequence, the Tm in data set [2] was 30.5 °C.
The like results for GGACGGGGAAACCCATCC (((.(((....))).))) were, in that order, -27.6 kcal/mol and 41.7 °C.
Take GGACGGGGAAACCCGTTC (.(((((....))))).): the folding enthalpy in data set [1] is -21.4 kcal/mol. The Tm in data set [2] was determined as 56.1 °C.
As for GGACGTCGAAAGACTCC (((.(((....)))))), in data set [1], the folding enthalpy was -23.8 kcal/mol. Moreover, in data set [2], the Tm was 51.2 °C.
Turning to GGACGTGGAAACGCGTCC (((((.(....).))))), in data set [1], the folding enthalpy was -45.2 kcal/mol. In data set [2], the Tm came out at 61.9 °C.
Taken in the same sequence, the figures for GGACGTGGAAACGTGTCC ((((..(....)..)))) were -19.9 kcal/mol and 44.3 °C.
For GGACTAGGAAACTGGTCC ((((.((....)).)))), the folding enthalpy in data set [1] was -41.6 kcal/mol. The Tm in data set [2] came out at 50.9 °C.
For GGACTCCCGAAAGGGTCC (((..(((....)))))), in data set [1], the folding enthalpy is -16.8 kcal/mol. Further, the Tm in data set [2] stood at 45.3 °C.
The like results for GGACTCCGAAAGGATTCC (((.(((....))).))) were, in that order, -30.2 kcal/mol and 47 °C.
The like results for GGACTCGAAAGAGAATCC ((((((....)))..))) were, in that order, -12.6 kcal/mol and 28.8 °C.
On to GGACTCGAAAGAGCTCC ((((((....))).))), for which the folding enthalpy in data set [1] was -26 kcal/mol. In addition, the Tm in data set [2] worked out at 45 °C.
For the sequence GGACTCGAAAGAGGGTCC ((((((....)))..))), the folding enthalpy in data set [1] was -21 kcal/mol. In data set [2], the Tm is 43.9 °C.
GGACTCGAAAGAGTGTCC ((((((....)))..))): the folding enthalpy in data set [1] was -16.9 kcal/mol. Also, the Tm in data set [2] was determined as 40.7 °C.
The like results for GGACTCGGAAACGAGCCC ((.((((....)))).)) were, in that order, -34.7 kcal/mol and 53.5 °C.
The like results for GGACTCTCGAAAGAGTCC (((..(((....)))))) were, in that order, -42.7 kcal/mol and 60.9 °C.
Consider GGACTGCGAAAGCACTCC (((.(((....))).))), for which the folding enthalpy in data set [1] was -8.91 kcal/mol. For the same sequence, the Tm in data set [2] came out at 38.9 °C.
As for GGACTTCCGAAAGGATCC (((..(((....)))))), the folding enthalpy in data set [1] is -12.7 kcal/mol. Also, in data set [2], the Tm is 29.1 °C.
The like results for GGACTTGGAAACAGGTCC ((((.((....)).)))) were, in that order, -46.5 kcal/mol and 49.4 °C.
Taken in the same sequence, the figures for GGAGAACGAAAGTTATCC (((.(((....))).))) were -37.2 kcal/mol and 51.6 °C.
